Experimental findings from the EternaBench riboswitch data are described below.

The subject of the data set is MS2 coat protein. As to the kind of experiment: apparent Kd, MS2 coat protein; higher = weaker binding; RNA-MaP array; FMN 200 µM where present. A digest of the protocol:
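SNAP-549-labelled MS2 coat protein, doubled from 0.7 or 1.5 nM to 3 µM, was titrated over designs transcribed by stalled E. coli RNA polymerase on Illumina sequencing-chip clusters. Titrations were run without and then with constant ligand in 100 mM Tris-HCl pH 7.5, 80 mM KCl, 4 mM MgCl2, BSA, DTT, yeast tRNA and Tween-20. The apparent Kd is the median of filtered per-cluster fits to green signal normalised to red-channel RNA signal and control-cluster median Fmax.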

Where [1] appears, read: designed as: ON switch for flavin mononucleotide, no ligand.
[2] abbreviates: ligand present: flavin mononucleotide, designed as: ON switch for flavin mononucleotide.
[3] abbreviates: designed as: OFF switch for flavin mononucleotide, no ligand.
The mark [4] stands for this setting: ligand present: flavin mononucleotide, designed as: OFF switch for flavin mononucleotide.

For orientation: apparent Kd means a dissociation constant that holds for the conditions of the assay. Take “GACUGCGUUAUGAAGGAUAUCCGCGUCUGGACAUGAGGAUCACCCAUGUAUACUUGGAUCGUGCAGGAGAAGGUCAAGGGUGAUU”: the “apparent Kd” value by setting is: under setting [1], 90 nM; under setting [2], 265 nM.
For “UCCUGAUUGAGAGGUAGGAGUGGUAGAAGGCGACCGGUGCCAGAUGACAUGAGGAUCACCCAUGUCGAGGAUAUACCACAGAAU”, the “apparent Kd” value came out at 6.96 nM under setting [3] and 13.1 nM under setting [4].
In the case of “GUCGGGUCUCACGCGUCGGUCCACAUGAGGAUCACCCAUGUCAAGGAUAUAGCGUCUUCCGGGCGUUAGAAGGUGACCAUUGGC”, the “apparent Kd” value is, setting by setting: under setting [3], 34.6 nM; under setting [4], 48.1 nM.
Consider “UUAUGAGAGCAGGAUAUCUUAUAUUUGUAUUAAAGAGAAGGGCUCACAUGAGGAUCACCCAUGUGGUCCUAGAU”, for which the “apparent Kd” value was 51.6 nM under setting [3] and 431 nM under setting [4].
“UGGUGAAGUGUAGGAUAUGGAGAUGGGUUUUGGCCAGAAGGACAUGAGGAUCACCCAUGUGGUAGAGGGUUGGUGGUAGCUCCU”: the “apparent Kd” value was determined as 36.2 nM under setting [3] and 31.7 nM under setting [4].
On to “UAUAUAUAGUAAGGAUAUGUAUUUGUUUUAUAAACAGAAGGUACUGACAUGAGGAUCACCCAUGUUUUAGUGUGGGCAUGUAGA”, for which the “apparent Kd” value runs as follows: under setting [3], 39.5 nM; under setting [4], 41.4 nM.
On to “UGACCACAUGAGGAUCACCCAUGUGAGGAUAUCAGAAUACGGCAUCGGGCCGUACUUUUGAGAAGGCACAUAAA”, for which the “apparent Kd” value runs as follows: under setting [3], 24.1 nM; under setting [4], 65.2 nM.
Turning to “GAAUAGGCAGGAUAUACAUGAGGAUCACCCAUGUGCCUGCGAAAGGUACGUUCGAAAGGUAGAAGGGCCUAAAC”, the “apparent Kd” value runs as follows: under setting [3], 12.1 nM; under setting [4], 17.1 nM.
Consider “AACAUCCAAGCGCCCGGGUGGAGGAGAAGGCGGACAUGAGGAUCACCCAUGUGCAGCCACAAGUCCGAGGAUAUCCUUUGUGUU”, for which the “apparent Kd” value under setting [3] came out at 10.6 nM and the “apparent Kd” value under setting [4] is 20.2 nM.
With “GCGUAUUUAAUAUAUAUAAAACUGUCAGAAGGUGAUAAGACGACAUGAGGAUCACCCAUGUAAUUCAAGGAUAUGAUAAUGCGC”, the “apparent Kd” value reads like this: under setting [1], 37.3 nM; under setting [2], 20.3 nM.
As for “UAAAACCUAGGAUAUACAUGAGGAUCACCCAUGUUCGAAGGAGCCCAAGUGACUUCUAGUAGAAGGAGGGCGAA”, the “apparent Kd” value came out at 18.8 nM under setting [3] and 23 nM under setting [4].
“GGCAUGUAAGGAUAUGUCCCUGAGUGCUUUGCGCUCAGGAAACAGAAGGUACAUGAGGAUCACCCAUGUGAUAA”: the “apparent Kd” value is, setting by setting: under setting [3], 725 nM; under setting [4], 75.9 nM.
Turning to “UUGGAGUACGUAGGAUAUGUAGGAUUUUCCUACAUGAGGAUCACCCAUGUUAGCAUGGAAGAAGGACAGAAGGACGUGCUCCAU”, the “apparent Kd” value was found to be 1040 nM under setting [1] and 78.1 nM under setting [2].
The matching figures for “GUGGUGGGUUGAGGAUAUUGGUUGUUGUUGUCCCACAUGAGGAUCACCCAUGUGGGUUGUGGUUUUGAGAAGGUUGGUUGCUGG”: 18.3 nM and 15.5 nM.
Turning to “UAUUAAAACGAGAAGGGAGUACAUGAGGAUCACCCAUGUGCCUCAUAAUACUCAGGAUAUCGUGAUUGGGUCACCAGCUGGGUG”, the “apparent Kd” value is, setting by setting: under setting [3], 509 nM; under setting [4], 29.3 nM.
With “GUAGCAUACCGAGGAUAUUCAUAGCGGAAACGCACAUGAGGAUCACCCAUGUGGCGAAAGCCUUGGGAGAAGGCGGAAUGCUAC”, the “apparent Kd” value is, setting by setting: under setting [1], 118 nM; under setting [2], 18.1 nM.
Take “AAGUCAGCAGGAUAUGCGAUGUUGUGCUAGAUAGCGUGACCACAUGAGGAUCACCCAUGUAGAAGGGCUGGCUA”: the “apparent Kd” value was determined as 30.9 nM under setting [3] and 20.2 nM under setting [4].
“UCAGGCUUCGAGAAGGACAUGAGGAUCACCCAUGUGCGUGUGAAGCAGCCGUGAGGCUGCAUCAUGUAGGAUAUCGGAGUCUGG”: the “apparent Kd” value turned out to be 74 nM under setting [3] and 583 nM under setting [4].
For “CAGUACGGAGGAUAUACAUGAGGAUCACCCAUGUGAGAAAUACUAGUGAGGUCGAUUAGUAGAAGGCUGUACUG”, the “apparent Kd” value under setting [3] came to 40.5 nM and the “apparent Kd” value under setting [4] amounted to 579 nM.
In the case of “CCGAGGCGAGGAUAUAUGAAGGACACAACAUUUAGGGUAAGACAUGAGGAUCACCCAUGUAGAAGGCGCGACGC”, the “apparent Kd” value reads like this: under setting [3], 63.4 nM; under setting [4], 55.8 nM.
Take “CGUCGAAAGGCGGGUCCAUCACCACAUGAGGAUCACCCAUGUAAGGAUAUCGGACUCAGAAAGAGCGAGAAGGUACAUAGUUAA”: the “apparent Kd” value stood at 6.01 nM under setting [3] and 6.53 nM under setting [4].
Consider “AUCAGCUCGUCAGGAUAUACAUCACUGCUUCGGCAGUGUAUCUUAACAACAUGAGGAUCACCCAUGUAGAAGGGACGAGCUGAU”, for which the “apparent Kd” value under setting [3] stood at 17.6 nM and the “apparent Kd” value under setting [4] came to 24.5 nM.
Regarding “GUCGGAAACGACAAAAGUAGCAUAGGAGAAGGUCCAUUAAACAUGAGGAUCACCCAUGUAAUUGGGAAGGAUAUCCUAUGCUAC”, the “apparent Kd” value was found to be 9.27 nM under setting [1] and 5.84 nM under setting [2].
For “AUGGUUGUCGUAGGAUAUGUAGGAUAUUCCUACAUGAGGAUCACCCAUGUUCGCAUGGAAGAAGGACGGAAGGACGAUGACCAU”, the “apparent Kd” value came to 194 nM under setting [1] and 132 nM under setting [2].
As for “UGCAUGCUAGGAUAUACGGGACAUUAGGGUUCGUUGUAUGGACAUGAGGAUCACCCAUGUAGAAGGAGCGUGCU”, the “apparent Kd” value runs as follows: under setting [3], 27.4 nM; under setting [4], 112 nM.
As to “UAUGUCUUUGUGAGGAUAUACUUUGUUUGGUCGUAGUAGAAGGCACAUGAGGAUCACCCAUGUAGAUUUUUGGU”, the “apparent Kd” value by setting is: under setting [3], 23.1 nM; under setting [4], 36.1 nM.
On to “UGCGAACAGGCUAACAUGAGGAUCACCCAUGUGGACUCAUGGUAGGAUAUCGGGAAGGAGGAAACCGAGAAGGGCCGGUGAGCU”, for which the “apparent Kd” value reads like this: under setting [1], 217 nM; under setting [2], 150 nM.
Take “UGUCCGAGCAGAGGAUAUUACAUGAGGAUCACCCAUGUAUGAACCAAUAGCUGGAAACAGCAAUGUAAGAAGGCUGCUCCGACA”: the “apparent Kd” value turned out to be 12.2 nM under setting [3] and 155 nM under setting [4].
As for “CAGUACUGAGGAUAUACAUGAGGAUCACCCAUGUGCCUCAGGUAGGAUACUACCAUUAGUAGAAGGCAGUACUG”, the “apparent Kd” value by setting is: under setting [3], 197 nM; under setting [4], 37.7 nM.
For the sequence “UCAUACGGUGAGGAUAUCUCCGCUAAAGUGUGUAGAGAAGGCGCUACAUGAGGAUCACCCAUGUUUGUGGGCAG”, the “apparent Kd” value reads like this: under setting [3], 402 nM; under setting [4], 149 nM.
On to “GAGUGGAGGUAAGGAUAUAUAAUGAUAAUCACAGUAGAAGGUACUAACAUGAGGAUCACCCAUGUAGGACUAUACCAGAGAGGG”, for which the “apparent Kd” value under setting [1] amounted to 16.9 nM and the “apparent Kd” value under setting [2] is 15.3 nM.
For the sequence “UGGAGGUCAGGAUAUGCAUGGCGGGACUUGCGUCGUGGCGUGCAGAAGGGACAUGAGGAUCACCCAUGUGGAGA”, the “apparent Kd” value by setting is: under setting [3], 88.6 nM; under setting [4], 112 nM.
The matching figures for “CUUUGGAUGUCAGGAUAUUGAAUCAUGGAUGGUAUCUUACAGUCUUACAUGAGGAUCACCCAUGUCGAGAAGGGAUAUCAGCUC”: 6.15 nM and 10.5 nM.
In the case of “ACCAGCGAUAUUUCGGUGAGUCAACCAGAAGGGACGAAGCCACAUGAGGAUCACCCAUGUCACUGUCAGGAUAUGGGAAGCGAC”, the “apparent Kd” value runs as follows: under setting [1], 364 nM; under setting [2], 29.5 nM.
Regarding “UGGUACAUGGGAGGAUAUGGGAAGUUAACAUGAGGAUCACCCAUGUUAUGCCGAAAGGCAAAGAACUAGAAGGCCCAUGUACCU”, the “apparent Kd” value is, setting by setting: under setting [1], 16.7 nM; under setting [2], 16.1 nM.
Take “GUAAGAAAUACAGGAUAUGUUAGUUUUAAGUGUAUUGGUUAUUACUUAAUUACAGAAGGGUAUUACAUGAGGAUCACCCAUGUA”: the “apparent Kd” value runs as follows: under setting [1], 14.8 nM; under setting [2], 9.06 nM.
The matching figures for “GGACAUUUACAGAAGGGCAAAUUUUAUAGUGAAUAUUUAGUUCUGAUUUGCAGGAUAUGUGGAACAUGAGGAUCACCCAUGUCC”: 13.8 nM and 6.71 nM.
Take “CCGUUACAUGAGGAUCACCCAUGUGAGGAUAUCGGUGUGACUGGCAGCGUGCGGGACUCGAGAAGGCGCUUGGC”: the “apparent Kd” value is, setting by setting: under setting [3], 48.5 nM; under setting [4], 48.4 nM.
With “UCAUUUAUUACAGGAUAUGUUAGAAUUCAGUUGUUUGGUUAUUACAUAUUAACAGAAGGGUAGAACAUGAGGAUCACCCAUGUA”, the “apparent Kd” value by setting is: under setting [1], 114 nM; under setting [2], 81.5 nM.
With “AAUUCACAUGAGGAUCACCCAUGUCAGGAUAUGGUGACGCGGGUUUCGGUGCGUGUUGCCAGAAGGGACAGCUA”, the “apparent Kd” value came to 79.2 nM under setting [3] and 119 nM under setting [4].
With “CAUUAAUAGUAGAAGGGUCAAGUUUUGGGUAGGGCAGGAUAUACGAACAAGAAACAUGAGGAUCACCCAUGUGUCCAUGUCAUG”, the “apparent Kd” value came out at 33.9 nM under setting [3] and 29.6 nM under setting [4].
Take “UGGUUGGGAGGAUAUCCAAUAUAUGACAUGAGGAUCACCCAUGUUUCCACUCGUACCUCCGGAGAAGGCCCUUCCA”: the “apparent Kd” value under setting [3] came out at 23.1 nM and the “apparent Kd” value under setting [4] came out at 22 nM.
For “AUUUUAAUAUAGGAUAUCGAAUUUAUUAUUUAACGAGAAGGAUAAACAUGAGGAUCACCCAUGUGGUAUCAUGG”, the “apparent Kd” value under setting [3] was found to be 126 nM and the “apparent Kd” value under setting [4] worked out at 117 nM.
As to “UGUCGGAGCAGAGGAUAUUACAUGAGGAUCACCCAUGUAUGAACCAAUAGCUGGAAACAGCAAUGUAAGAAGGCUGCUCCGACU”, the “apparent Kd” value came to 13 nM under setting [3] and 174 nM under setting [4].
“UUUAAGUCAGGAUAUCGUUAAUUUAAUUGUUUGUUUUAGUUCGAGAAGGGACAUGAGGAUCACCCAUGUAAUUU”: the “apparent Kd” value was found to be 34.3 nM under setting [3] and 38.9 nM under setting [4].
Turning to “UGGUACAUGGGAGGAUAUGGGUUGAUAACAUGAGGAUCACCCAUGUUAAAUAUGCCUAAUGGCAACUAGAAGGCCCAUGUACCU”, the “apparent Kd” value by setting is: under setting [1], 377 nM; under setting [2], 40.8 nM.
Turning to “CUAGCUAUCGGAGGAUAUCCUCAGCGGAAACGCACAUGAGGAUCACCCAUGUAAAUAAAUAAUUUGGAGAAGGCCGAUAGCUAG”, the “apparent Kd” value under setting [1] came out at 294 nM and the “apparent Kd” value under setting [2] worked out at 19.2 nM.
Consider “UUGGUUGUCGUAGGAUAUGGAGGAUAUUCCUACAUGAGGAUCACCCAUGUUCGCAUGGAAGAAGGCCAGAAGGACGAUGACCAU”, for which the “apparent Kd” value is, setting by setting: under setting [1], 10.4 nM; under setting [2], 4.38 nM.
